In experiment [1] the target is T1, Histone deacetylase (Homo sapiens) (UniProt Q13547+O15379+Q9UBN7+Q92769+Q9UQL6+Q8WUI4+Q9BY41+Q96DB2+P56524+Q9UKV0+Q969S8). The experiment can be described thus: Inhibition of HDAC in human HeLa-S3 cell lysates assessed as residual activity at 1 x 10^-4 M preincubated for 15 mins followed by HDAC-Glo substrate addition measured after 35 mins by […] relative to control. Format: protein assay.

Experiment [2] deals with Jurkat. The experiment can be described thus: Cytotoxicity against human Jurkat cells assessed as cell viability at 10 uM after 44 hrs by MTT assay relative to control. It is filed as functional. The settings on record: read-out: Activity. (In general: Formazan colour is commonly taken as a measure of viable cells.)
The subject of experiment [3] is U-937. The experiment can be described thus: Cytotoxicity against human U937 cells assessed as cell viability at 8 x 10^-6 M after 44 hrs by MTT assay relative to control. Format: functional. The settings on record: U-937, 44 h, read-out: Activity.
Experiment [4] relates to U-937. Briefly: Cytotoxicity against human U937 cells assessed as cell viability at 6.4 x 10^-5 M after 44 hrs by MTT assay relative to control. Format: functional. As to conditions: U-937, 44 h, read-out: Activity.
Experiment [5] addresses T1, Histone deacetylase (Homo sapiens). Briefly: Inhibition of HDAC in human HeLa-S3 cell lysates assessed as residual activity at 1.25 x 10^-5 M preincubated for 15 mins followed by HDAC-Glo substrate addition measured after 35 mins by […] relative to control. Format: protein assay.
For experiment [6], the system named is U-937. Briefly: Cytotoxicity against human U937 cells assessed as cell viability at 4 x 10^-6 M after 44 hrs by MTT assay relative to control. Format: functional. As to conditions: U-937, 44 h, read-out: Activity.
The subject of experiment [7] is Jurkat. The experiment can be described thus: Cytotoxicity against human Jurkat cells assessed as cell viability at 1 uM after 44 hrs by MTT assay relative to control. Format: functional. As to conditions: read-out: Activity.
Experiment [8] has as its target T2, Histone deacetylase 8 (Homo sapiens) (UniProt Q9BY41).
T2 sequence (whole entry): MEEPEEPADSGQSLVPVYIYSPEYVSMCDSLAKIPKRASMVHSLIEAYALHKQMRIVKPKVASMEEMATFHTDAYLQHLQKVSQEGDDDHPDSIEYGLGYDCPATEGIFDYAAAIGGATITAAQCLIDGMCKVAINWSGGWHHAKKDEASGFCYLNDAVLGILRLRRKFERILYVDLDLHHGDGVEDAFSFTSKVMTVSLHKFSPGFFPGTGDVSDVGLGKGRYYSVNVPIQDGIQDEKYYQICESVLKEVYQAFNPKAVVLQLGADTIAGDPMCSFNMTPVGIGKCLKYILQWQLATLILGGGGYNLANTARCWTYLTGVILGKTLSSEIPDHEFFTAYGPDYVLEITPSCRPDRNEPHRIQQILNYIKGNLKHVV
Briefly: Inhibition of human recombinant full-length C-terminal His-tagged HDAC8 expressed in baculovirus infected Sf9 insect cell assessed as remaining activity at 4 x 10^-7 M preincubated for 15 mins followed by HDAC-Glo substrate addition measured after 30 mins by fluorimetric method rel;ative to control. The essentials: (§1)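 Recombinant HDAC8 (75 ng) preincubated 15 min at RT with inhibitor in DMSO in HDAC-Glo buffer. HDAC-Glo reagent added and luminescence read 30 min later. Background taken from a reaction without enzyme; activity as % of DMSO control.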

The target of experiment [9] is T2, Histone deacetylase 8 (Homo sapiens). The experiment can be described thus: Inhibition of human recombinant full-length C-terminal His-tagged HDAC8 expressed in baculovirus infected Sf9 insect cell assessed as remaining activity at 8 x 10^-7 M preincubated for 15 mins followed by HDAC-Glo substrate addition measured after 30 mins by fluorimetric method rel;ative to control. An outline of the steps: as §1

In experiment [10] the target is Histone deacetylase 2 (Homo sapiens) (UniProt Q92769). Briefly: Inhibition of HDAC2 in human HeLa-S3 cell lysates assessed as remaining activity at 2 x 10^-6 M preincubated for 15 mins followed by HDAC-Glo substrate addition measured after 30 to 40 mins by fluorimetric method relative to control. An outline of the steps:
(§2)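 Same antibody-capture format as the other class I isoforms. HeLa-S3 lysate added at 100 μg/mL for HDAC1 and HDAC2, 1 h at 4 °C, then washed. Inhibitor in DMSO preincubated 15 min at RT; HDAC-Glo reagent added and luminescence read after 30-40 min. Concentrations are final. Signal corrected against a well without antibody; activity expressed as % of DMSO control.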

The target is the same in experiment [11]. Briefly: Inhibition of HDAC2 in human HeLa-S3 cell lysates assessed as remaining activity at 4 x 10^-6 M preincubated for 15 mins followed by HDAC-Glo substrate addition […] relative to control.
The target in experiment [12] is T1, Histone deacetylase (Homo sapiens). The experiment can be described thus: Inhibition of HDAC in human HeLa-S3 cell lysates assessed as residual activity at 4.8 x 10^-5 M preincubated for 15 mins followed by HDAC-Glo substrate addition measured after 35 mins by […] relative to control. Format: protein assay.
The target of experiment [13] is Histone deacetylase 3 (Homo sapiens) (UniProt O15379). The experiment can be described thus: Inhibition of HDAC3 in human HeLa-S3 cell lysates assessed as remaining activity at 1.6 x 10^-5 M preincubated for 15 mins followed by HDAC-Glo substrate addition measured after 30 to 40 mins by […] relative to control. An outline of the steps:
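Antibody-capture (ELISA-type) assay: HDAC antibody coated in carbonate/bicarbonate buffer pH 9.4, wells blocked with 5% milk in TBST. HeLa-S3 lysate added at 1 mg/mL for HDAC3, 1 h at 4 °C, then washed. Inhibitor in DMSO preincubated 15 min at RT in HDAC-Glo buffer. HDAC-Glo reagent added, luminescence read after 30-40 min. Concentrations are final. Background = no-antibody well; activity given as % of DMSO control.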

The target of experiment [14] is Histone deacetylase 1 (Homo sapiens) (UniProt Q13547). The experiment can be described thus: Inhibition of HDAC1 in human HeLa-S3 cell lysates assessed as remaining activity at 1 x 10^-6 M preincubated for 15 mins followed by HDAC-Glo substrate addition measured after 30 to 40 mins by fluorimetric method relative to control. An outline of the steps: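 HDAC1 was captured from HeLa-S3 lysate (100 μg/mL) onto wells precoated with anti-HDAC1 antibody (10 μg/mL, carbonate buffer pH 9.4) and milk-blocked, 1 h at 4 °C, then washed. Inhibitor in DMSO was added in HDAC-Glo buffer for 15 min at room temperature. HDAC-Glo reagent was added and luminescence read after 30-40 min. Concentrations are final. No-antibody background subtracted; % of DMSO control.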
Chain of Histone deacetylase 1 (Homo sapiens) (Q13547 whole entry): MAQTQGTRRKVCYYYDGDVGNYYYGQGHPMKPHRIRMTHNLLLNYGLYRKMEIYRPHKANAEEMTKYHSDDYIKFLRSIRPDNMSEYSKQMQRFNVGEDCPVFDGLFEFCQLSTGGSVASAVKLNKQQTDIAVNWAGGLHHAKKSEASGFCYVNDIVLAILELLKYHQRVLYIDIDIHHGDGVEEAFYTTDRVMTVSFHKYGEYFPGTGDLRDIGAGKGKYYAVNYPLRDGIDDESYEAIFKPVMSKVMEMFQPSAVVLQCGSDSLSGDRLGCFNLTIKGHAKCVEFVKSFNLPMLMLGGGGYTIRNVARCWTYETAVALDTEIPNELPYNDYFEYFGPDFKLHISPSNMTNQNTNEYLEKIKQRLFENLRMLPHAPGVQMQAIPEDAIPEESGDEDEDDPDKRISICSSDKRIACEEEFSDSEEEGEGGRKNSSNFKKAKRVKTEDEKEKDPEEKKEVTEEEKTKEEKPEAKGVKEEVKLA

The target in experiment [15] is Histone deacetylase 2 (Homo sapiens) (UniProt Q92769). The experiment can be described thus: Inhibition of HDAC2 in human HeLa-S3 cell lysates assessed as remaining activity at 1 x 10^-6 M preincubated for 15 mins followed by HDAC-Glo substrate addition measured after 30 to 40 mins by […] relative to control. The essentials: as §2
Chain of Histone deacetylase 2 (Homo sapiens) (Q92769 whole entry, canonical isoform): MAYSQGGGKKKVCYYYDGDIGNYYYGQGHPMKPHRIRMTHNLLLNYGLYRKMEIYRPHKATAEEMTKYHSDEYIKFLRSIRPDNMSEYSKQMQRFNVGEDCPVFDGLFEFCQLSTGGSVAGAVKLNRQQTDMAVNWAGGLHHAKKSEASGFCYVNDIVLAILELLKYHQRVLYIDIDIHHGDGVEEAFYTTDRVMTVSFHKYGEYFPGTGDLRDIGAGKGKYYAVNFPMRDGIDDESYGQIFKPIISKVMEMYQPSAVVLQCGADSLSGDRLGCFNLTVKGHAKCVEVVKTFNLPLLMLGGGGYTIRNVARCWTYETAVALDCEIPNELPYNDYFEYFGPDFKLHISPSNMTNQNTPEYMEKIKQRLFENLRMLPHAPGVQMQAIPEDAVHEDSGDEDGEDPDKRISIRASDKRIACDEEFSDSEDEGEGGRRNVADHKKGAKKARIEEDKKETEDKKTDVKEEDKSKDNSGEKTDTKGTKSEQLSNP
Experiment [16] shares this target. Briefly: Inhibition of HDAC2 in human HeLa-S3 cell lysates assessed as remaining activity at […] preincubated for 15 mins followed by HDAC-Glo substrate addition measured after 30 to 40 mins by […] relative to control.
The target of experiment [17] is Histone deacetylase 3 (Homo sapiens) (UniProt O15379). The experiment can be described thus: Inhibition of HDAC3 in human HeLa-S3 cell lysates assessed as remaining activity at […] preincubated for 15 mins followed by HDAC-Glo substrate addition measured after 30 to 40 mins by […] relative to control.
Chain of Histone deacetylase 3 (Homo sapiens) (O15379 whole entry): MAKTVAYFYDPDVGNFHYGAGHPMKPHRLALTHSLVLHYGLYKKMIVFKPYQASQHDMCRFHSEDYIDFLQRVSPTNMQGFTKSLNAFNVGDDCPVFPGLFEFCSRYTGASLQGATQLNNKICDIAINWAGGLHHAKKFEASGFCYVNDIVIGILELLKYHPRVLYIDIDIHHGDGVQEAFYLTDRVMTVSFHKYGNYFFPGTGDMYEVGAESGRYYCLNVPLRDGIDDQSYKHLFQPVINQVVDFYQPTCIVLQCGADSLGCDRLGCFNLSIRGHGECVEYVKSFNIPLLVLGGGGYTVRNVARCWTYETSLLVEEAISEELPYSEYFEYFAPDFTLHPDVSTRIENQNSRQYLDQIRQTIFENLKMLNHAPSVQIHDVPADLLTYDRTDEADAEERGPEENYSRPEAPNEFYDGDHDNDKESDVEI

As for `O=C(CCC(CCCC(=O)Nc1ccccc1)Cc1ccccc1)NO` (racemic), the Activity stood at 35% in experiment [1] and 88% in [5]. Further, the viability at 10 µM in the experiment with Jurkat [2] was 97%. For the same molecule, the viability at 8 µM with U-937 [3] came to 80%. Also, in the experiment on U-937 [4], the viability at 64 µM turned out to be 26%. Further, the viability at 4 µM in the experiment on U-937 [6] was determined as 74%. Besides, the viability at 1 µM in the experiment with Jurkat [7] was 89%.
`CCCCCCC(CCCC(=O)Nc1ccccc1)CCC(=O)NO` (stereo not given): the values for the Activity in experiment [1] and in experiment [5] were 35% and 87%, respectively. For the same molecule, the viability at 10 µM in the experiment with Jurkat [2] was 39%. Moreover, the viability at 8 µM in the experiment with U-937 [3] is 102%. For the same molecule, the viability at 64 µM in the experiment with U-937 [4] was 24%. For the same molecule, in the experiment on U-937 [6], the viability at 4 µM worked out at 108%. The viability at 1 µM with Jurkat [7] stood at 69%.
As to `O=C(CC[C@H](CCCC(=O)Nc1ccccc1)Cc1ccccc1)NO`, the Activity was 28% in [8] and 19% in [9].
`CCC(CCCC(=O)Nc1ccccc1)CCC(=O)NO` (stereo not given): the Activity is 69% in experiment [10]; 25% in [8]; 59% in experiment [11]; 12% in experiment [12]; 17% in experiment [13]; 81% in experiment [14]. Moreover, the Activity is 86% in [15], 87% in experiment [16] and 71% in experiment [17].
